Consider ten compounds from ChEMBL document CHEMBL1124122, “Protoberberine alkaloids as antimalarials” (J Med Chem, 1988).

Values after ≈ are worked out from the molar mass of the structure shown. Active and inactive are the calls of the source.

For assay [1], the system named is Plasmodium falciparum. As to the kind of experiment: In vitro antimalarial activity against Plasmodium falciparum D6. The assay is classed as functional, organism-based. The gist of the method: (§1)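 Parasite growth inhibition was read out as uptake of tritiated hypoxanthine.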
For assay [2], the system named is Mus musculus. As to the kind of experiment: In vivo Mean survival time of Plasmodium berghei parasitized mice dosed at 40 mg/kg. Type of assay: functional. The method in brief: (§2)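 Mice infected with drug-sensitive Plasmodium berghei strain KBG 173. Result given as T − C: the mean survival time of treated mice beyond that of untreated infected controls. A compound counts as active when T − C is ≥ 6.2 days.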

Assay [3] relates to Mus musculus. The experiment in a line: In vivo Mean survival time of Plasmodium berghei parasitized mice dosed at 160 mg/kg; Toxic. The assay is classed as functional, organism-based. Details: dose 160 mg/kg. The method in brief:
(§3)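 Mice were infected with the drug-sensitive P. berghei strain KBG 173 and given the stated dose. T − C is the mean survival time of treated mice beyond that of untreated controls. A compound counts as active only if T − C is ≥ 6.2 days, and toxicity is flagged separately.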

In assay [4] the test system is Plasmodium falciparum. As to the kind of experiment: In vitro antimalarial activity against Plasmodium falciparum W2. The assay is classed as functional, organism-based. The gist of the method: as §1
Assay [5] has as its system Mus musculus. As to the kind of experiment: In vivo Mean survival time of Plasmodium berghei parasitized mice dosed at 640 mg/kg; Toxic. Type of assay: functional, organism-based. Details: dose 640 mg/kg. The gist of the method:
as §3

The subject of assay [6] is Mus musculus. As to the kind of experiment: In vivo Mean survival time of Plasmodium berghei parasitized mice dosed at 40 mg/kg; Not active. Set-up: dose 40 mg/kg. Type of assay: functional, organism-based. The method in brief:
as §3

Assay [7] relates to Plasmodium falciparum. As to the kind of experiment: (§4) In vitro antimalarial activity against Plasmodium falciparum D6. The assay is classed as functional, organism-based. The gist of the method: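 Parasite growth inhibition read as uptake of tritiated hypoxanthine.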
In assay [8] the test system is Mus musculus. The experiment in a line: In vivo Mean survival time of Plasmodium berghei parasitized mice dosed at 160 mg/kg; Not active. Type of assay: functional, organism-based. Details: dose 160 mg/kg. The gist of the method: as §3
Assay [9] relates to Mus musculus. The experiment in a line: In vivo Mean survival time of Plasmodium berghei parasitized mice dosed at 640 mg/kg; Not active. The assay is classed as functional, organism-based. Set-up: dose 640 mg/kg. The gist of the method:
as §3

Assay [10] concerns Mus musculus. As to the kind of experiment: In vivo Mean survival time of Plasmodium berghei parasitized mice dosed at 640 mg/kg. The assay is classed as functional. The method in brief: as §2
The test system of assay [11] is Mus musculus. The experiment in a line: In vivo Mean survival time of Plasmodium berghei parasitized mice dosed at 160 mg/kg. Type of assay: functional. The method in brief: as §2
The test system of assay [12] is Plasmodium falciparum. The assay is described as §4. The assay is classed as functional, organism-based. The gist of the method:
as §1
This is another data set of the same source.

As a reminder, the IC50 is the concentration that inhibits the measured activity by half. The low end stands for inhibition by little substance, the high end for a need for much substance. In the case of `COc1cc2c(cc1OC)-c1cc3ccc(OC)c(OC)c3c[n+]1CC2.[Cl-]` [PALMATINE CHLORIDE], the IC50 is 0.281 µg/mL in the assay with Plasmodium falciparum [1] and 0.163 µg/mL with Plasmodium falciparum [4]. Moreover, the values for the T-C in the assay on Mus musculus [2], in the assay with Mus musculus [3] and in the assay with Mus musculus [5] were 0.5 days, “Toxic” and “Toxic”, respectively.

On to `COc1ccc2c(c1OC)C[N+]1(C)CCc3cc4c(cc3C1C2)OCO4.[I-]` (stereo not given), for which the T-C result in the assay on Mus musculus [6], in the assay with Mus musculus [8] and in the assay with Mus musculus [9] was “inactive” in each case. Also, the half-maximal inhibitory concentration (IC50) came out at 0.97 µg/mL in the assay with Plasmodium falciparum [7] and 1.34 µg/mL in the assay with Plasmodium falciparum [4].

Regarding `COc1ccc2c(c1OC)C[N+]1([O-])CCc3cc4c(cc3C1C2)OCO4` (stereo not given), the T-C with Mus musculus [10] amounted to 0 days; with Mus musculus [2] it was 0 days; with Mus musculus [11], 0.2 days. For the same compound, the IC50 with Plasmodium falciparum [7] turned out to be 0.565 µg/mL (≈ 1.59 µM); in the assay on Plasmodium falciparum [4], 0.558 µg/mL (≈ 1.57 µM).

Regarding `COc1ccc2c(c1OC)CN1CCc3cc4c(cc3[C@@H]1C2)OCO4` [CANADINE], the T-C with Mus musculus [10] is 0.3 days; in the assay on Mus musculus [2], 0.1 days; in the assay on Mus musculus [11] it was 0.1 days. Moreover, the half-maximal inhibitory concentration (IC50) is 0.555 µg/mL (≈ 1.64 µM) in the assay on Plasmodium falciparum [7] and 1.74 µg/mL (≈ 5.12 µM) in the assay on Plasmodium falciparum [4].

Regarding `COc1ccc2c(c1OC)C(C#N)N1CCc3cc4c(cc3C1=C2)OCO4` (stereo not given), the IC50 in the assay on Plasmodium falciparum [1] is 0.101 µg/mL (≈ 0.279 µM); in the assay on Plasmodium falciparum [4] it was 0.143 µg/mL (≈ 0.395 µM). In addition, the T-C result with Mus musculus [6], in the assay with Mus musculus [8] and in the assay on Mus musculus [9] was “inactive” in each case.

For the compound `COc1ccc2c(OC)c3[n+](cc2c1OC)CCc1cc2c(cc1-3)OCO2`, the T-C in the assay with Mus musculus [10] was 0.2 days; in the assay with Mus musculus [2], -0.2 days; in the assay with Mus musculus [11], -0.2 days. For the same compound, the IC50 was found to be 0.568 µg/mL in the assay with Plasmodium falciparum [1] and 0.701 µg/mL in the assay on Plasmodium falciparum [4].

In the case of `COc1cc2c(cc1O)CC[n+]1cc3c(OC)c(OC)ccc3cc1-2.[Cl-]` [JATRORRHIZINE CHLORIDE], the T-C result in the assay on Mus musculus [6], in the assay with Mus musculus [8] and in the assay on Mus musculus [9] was “inactive” each time. In addition, the IC50 with Plasmodium falciparum [7] is 0.422 µg/mL; in the assay on Plasmodium falciparum [4], 1.61 µg/mL.

`COc1ccc2c(c1OC)CN1CCc3cc4c(cc3C1=C2)OCO4` [DIHYDROBERBERINE]: the results for the T-C with Mus musculus [2], in the assay on Mus musculus [3] and with Mus musculus [5] were -0.2 days, “Toxic” and “Toxic”, respectively. Further, the IC50 stood at 0.12 µg/mL (≈ 0.356 µM) with Plasmodium falciparum [7] and 0.171 µg/mL (≈ 0.507 µM) with Plasmodium falciparum [4].

Regarding `COc1ccc2cc3[n+](cc2c1OC)CCc1cc2c(cc1-3)OCO2.[Cl-]` [BERBERINE CHLORIDE], the T-C in the assay on Mus musculus [2] was 0.6 days; with Mus musculus [11], 1 days; in the assay on Mus musculus [5], “Toxic”. Moreover, the IC50 was determined as 0.141 µg/mL in the assay on Plasmodium falciparum [12] and 0.148 µg/mL in the assay on Plasmodium falciparum [4].

Turning to `COc1ccc2cc3n(c(=O)c2c1OC)CCc1cc2c(cc1-3)OCO2` [OXYBERBERINE], the values for the T-C in the assay with Mus musculus [10], with Mus musculus [2] and in the assay with Mus musculus [11] were 0.3 days, 0.1 days and 0.5 days, respectively. In addition, the IC50 came out at 0.557 µg/mL (≈ 1.59 µM) in the assay with Plasmodium falciparum [1] and 2.01 µg/mL (≈ 5.71 µM) in the assay on Plasmodium falciparum [4].
